# Assay results gathered from unrelated publications.
# Protocols differ between the studies behind these lines.
# Cell line: MRC5
# Read-out: cell growth or viability
SMILES,assay,conditions,IC50
CCCCC/C=C/C(=O)CCc1ccc(O)c(OC)c1,SRB,,18.5 µM
O=C([O-])c1ccc(-n2nc(-c3ccccc3O)nc2-c2ccccc2[O-])cc1.O=C([O-])c1ccc(-n2nc(-c3ccccc3O)nc2-c2ccccc2[O-])cc1.[Ti+4],MTT,72 h,25 µM
O=C(/C=C/C=C/c1ccc2c(c1)OCO2)N1CCCCC1,SRB,,136 µM
Oc1ccccc1-c1n[nH]c(-c2ccccc2O)n1,MTT,72 h,> 100 µM
COc1ccc(C(=O)O[C@@H]2CN3Cc4c(cc5c(c4OC)OCO5)[C@@]24C=C[C@H](OC)C[C@@H]34)cc1,WST-1,,> 10 µM
CC(C)=CCC/C(C)=C/COc1ccc2ccc(=O)oc2c1,MTT,72 h,> 100 µM
COc1c2c(cc3c1OCO3)[C@]13C=C[C@H](OC)C[C@H]1N(C2)C[C@H]3OC(=O)c1cccc(C)c1,WST-1,,> 10 µM
CC(=O)O[C@H]1C(=O)[C@@]2(C)[C@H]([C@H](OC(=O)c3ccccc3)[C@]3(O)C[C@H](OC(=O)[C@H](O)[C@@H](NC(=O)c4ccccc4)c4ccccc4)C(C)=C1C3(C)C)[C@]1(OC(C)=O)CO[C@@H]1C[C@@H]2O,SRB,,0.0141 µM
COc1cc2ccc(=O)oc2cc1OC,MTT,72 h,> 100 µM
COc1cccc(C(=O)O[C@@H]2CN3Cc4c(cc5c(c4OC)OCO5)[C@@]24C=C[C@H](OC)C[C@@H]34)c1,WST-1,,> 10 µM
